Results on 20 molecules are retold here after ChEMBL document CHEMBL3997823, “New homoisoflavonoid analogues protect cells by regulating autophagy” (Bioorg Med Chem Lett, 2017).

The test system of data set [1] is SH-SY5Y. Put plainly: Neuroprotective activity against MPP+-induced injury in human SH-SY5Y cells assessed as cell viability at 5 uM preincubated for 16 hrs followed by MPP+ addition measured after 8 hrs (reference value: 40.71 to 55.85%). The conditions noted are these: read-out: Activity. The data set is classed as functional.
The test system of data set [2] is SH-SY5Y. Kind of data set: Neuroprotective activity against MPP+-induced injury in human SH-SY5Y cells assessed as cell viability at 50 uM preincubated for 16 hrs followed by MPP+ addition measured after 8 hrs (reference value: 40.71 to 55.85%). Type of data set: functional. The conditions noted are these: read-out: Activity.
The test system of data set [3] is H9c2. Kind of data set: Cardioprotective activity against H2O2-induced injury in rat H9C2 cells assessed as increase in cell viability preincubated for 24 hrs followed by H2O2 addition measured after 24 hrs by MTT assay. For orientation: Tetrazolium assays rely on reduction of a dye to a coloured formazan, in cell work by metabolically active cells.
A short description of data set [4]: Cytotoxicity against human MCF7 cells assessed as inhibition of cell growth at 50 uM after 72 hrs by MTT assay relative to control. Type of data set: cell-based.
In data set [5] the test system is H9c2. Put plainly: Cardioprotective activity against H2O2-induced injury in […] H9C2 cells assessed as increase in cell viability preincubated for 24 hrs followed by H2O2 addition measured after 24 hrs by MTT assay. Type of data set: functional, cell-based. As to conditions: Rattus norvegicus. The method, boiled down:
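H9c2 cardiomyocytes injured with H2O2; cell viability read-out, with diazoxide as positive control.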

The nature of data set [6]: Cytotoxicity against human SH-SY5Y cells assessed as inhibition of cell growth at 50 uM after 72 hrs by MTT assay relative to control. The data set is classed as cell-based.
The test system of data set [7] is SH-SY5Y. Put plainly: Induction of autophagy in human SH-SY5Y cells transfected with GFP-LC3 at 5 uM by MDC staining-based fluorescence microscopic method. The data set is classed as functional, cell-based.
Data set [8] concerns SH-SY5Y. Kind of data set: Induction of autophagy in human SH-SY5Y cells at 12.5 to 50 uM after 24 by MDC staining-based flow cytometric method. The data set is classed as functional, cell-based. The essentials: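 SH-SY5Y cells were treated with compound for the indicated times, then stained with monodansylcadaverine. The MDC-positive cell ratio was measured by flow cytometry as the quantitative autophagy read-out.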

Activity calls are given as the source filed them. No cut-off for these calls is given here.

Take `COc1ccccc1Cc1coc2cc(O)ccc2c1=O`: the viability at 5 µM with SH-SY5Y [1] was determined as 38.1%. Also, the viability at 50 µM in the data set with SH-SY5Y [2] is 37.5%. For the same molecule, the EC50 with H9c2 [3] was 12.7 µM. Regarding `COc1ccc(Cc2coc3cc(O)cc(O)c3c2=O)cc1`, in the data set with H9c2 [3], the EC50 was over 100 µM.

`COc1ccccc1Cc1coc2cc(O)cc(O)c2c1=O`: the EC50 in the data set on H9c2 [3] worked out at 24.4 µM. As for `COc1cc(OC)c(OC)cc1Cc1coc2cc(O)cc(O)c2c1=O`, the viability at 5 µM with SH-SY5Y [1] is 62.1%. Moreover, the inhibition at 72 h, 50 µM came to 49.5% in data set [4] and 15.3% in data set [6]. In addition, the 50% effective concentration (EC50) in the data set on H9c2 [5] was 15.7 µM. For the same molecule, the viability at 50 µM with SH-SY5Y [2] worked out at 48.4%.

`COc1cc(OC)c2c(=O)c(Cc3ccc(C(F)(F)F)cc3)coc2c1`: in the data set on H9c2 [3], the EC50 is over 100 µM. On the same count and under the same terms, to `COc1ccc(Cc2coc3cc(OC(C)=O)cc(O)c3c2=O)cc1` belongs over 100 µM; to `COc1ccc(Cc2coc3cc(OCC=C(C)C)cc(O)c3c2=O)cc1`, over 100 µM; to `COc1cccc(Cc2coc3cc(O)cc(O)c3c2=O)c1`, over 100 µM. In the case of `COc1ccc(Cc2coc3cc(O)cc(O)c3c2=O)cc1OC`, the outcome in the data set with SH-SY5Y [7] and in the data set on SH-SY5Y [8] was Active. In addition, the viability at 5 µM in the data set with SH-SY5Y [1] is 60.3%. Moreover, in the data set with SH-SY5Y [2], the viability at 50 µM was found to be 60.9%. Moreover, the EC50 with H9c2 [3] stood at 12.1 µM. Consider `COc1ccc(Cc2coc3cc(OCCCCCl)cc(O)c3c2=O)cc1`, for which the EC50 in the data set on H9c2 [3] is over 100 µM. The same measure, in the same setting: to `COc1ccccc1Cc1coc2cccc(O)c2c1=O` belongs over 100 µM. As to `O=c1c(Cc2ccc(C(F)(F)F)cc2)coc2cc(O)cc(O)c12`, the EC50 in the data set on H9c2 [3] came out at 12.7 µM. For the molecule `COc1ccc(Cc2coc3cc(OC(=O)N(C)C)cc(O)c3c2=O)cc1`, in the data set on SH-SY5Y [1], the viability at 5 µM worked out at 42.5%. Besides, the viability at 50 µM in the data set with SH-SY5Y [2] was 35.5%. In the data set on H9c2 [3], the EC50 came out at 19.9 µM. As for `CCC(=O)Oc1cc(O)c2c(=O)c(Cc3ccc(OC)cc3)coc2c1`, the EC50 in the data set with H9c2 [3] was over 100 µM. For `COc1cc(OC)c2c(=O)c(Cc3ccc(Cl)c(Cl)c3)coc2c1`, the outcome with SH-SY5Y [7] was Active. For the same molecule, the viability at 5 µM in the data set on SH-SY5Y [1] was 62.4%. Also, the viability at 50 µM with SH-SY5Y [2] is 48.9%. Also, in the data set with H9c2 [3], the EC50 stood at 23.8 µM. For the molecule `COc1ccc(Cc2coc3cc(OCCCl)cc(O)c3c2=O)cc1`, the EC50 with H9c2 [3] is over 100 µM. With `COc1ccc(Cc2coc3cc(OC)cc(OC)c3c2=O)cc1`, the EC50 in the data set with H9c2 [3] is over 100 µM. Turning to `COc1cc(OC)c2c(=O)c(Cc3cccs3)coc2c1`, in the data set with SH-SY5Y [1], the viability at 5 µM worked out at 37.8%. Moreover, the viability at 50 µM in the data set with SH-SY5Y [2] worked out at 42.2%. Further, the EC50 in the data set with H9c2 [3] stood at 74.3 µM. Consider `COc1ccc(Cc2coc3cccc(O)c3c2=O)cc1`, for which the EC50 with H9c2 [3] is over 100 µM. Regarding `COc1ccc(Cc2coc3cc(O)ccc3c2=O)cc1`, the concentration giving a half-maximal response (EC50) with H9c2 [3] turned out to be 32.1 µM.

The EC50 is the concentration needed to bring the measured effect to its halfway point. As a reminder, the inhibition is the share of the control response that was lost under treatment.
